The source made the active and inactive calls. The rule behind the calls is not given here.
Tests used:
[1] = biological target: Histone deacetylase (HDAC1 and HDAC2) (Homo sapiens, UniProt Q13547+Q92769); experiment: Inhibition of HDAC1/2 in human HeLa cell nuclear extract using Fluor de Lys as substrate after 15 mins by fluorometric analysis; format: protein assay
[2] = biological target: Histone deacetylase 1 (Homo sapiens, UniProt Q13547); experiment: Inhibition of HDAC1 in human HeLa cell nuclear extract using Fluor de Lys as substrate after 15 mins by fluorometric analysis
Sequence of Histone deacetylase 1 (Q13547 whole entry): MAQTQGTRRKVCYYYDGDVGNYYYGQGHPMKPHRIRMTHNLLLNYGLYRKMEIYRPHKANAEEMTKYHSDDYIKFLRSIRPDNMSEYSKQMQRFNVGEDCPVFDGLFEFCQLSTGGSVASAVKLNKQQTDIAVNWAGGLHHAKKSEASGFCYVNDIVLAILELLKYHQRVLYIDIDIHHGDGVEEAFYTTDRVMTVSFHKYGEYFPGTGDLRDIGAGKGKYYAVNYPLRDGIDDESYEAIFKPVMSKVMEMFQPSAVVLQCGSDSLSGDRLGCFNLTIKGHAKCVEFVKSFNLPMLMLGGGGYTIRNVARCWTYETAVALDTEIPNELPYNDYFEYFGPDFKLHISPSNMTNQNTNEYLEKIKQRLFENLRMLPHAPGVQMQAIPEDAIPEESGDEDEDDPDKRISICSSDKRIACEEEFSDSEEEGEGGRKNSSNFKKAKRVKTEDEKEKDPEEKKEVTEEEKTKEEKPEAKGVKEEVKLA

[3] = biological target: T1, Protein deacetylase HDAC6 (Homo sapiens, UniProt Q9UBN7); experiment: Inhibition of HDAC6 in human HeLa cell nuclear extract using Fluor de Lys as substrate after 15 mins by fluorometric analysis
T1 sequence (Q9UBN7 whole entry): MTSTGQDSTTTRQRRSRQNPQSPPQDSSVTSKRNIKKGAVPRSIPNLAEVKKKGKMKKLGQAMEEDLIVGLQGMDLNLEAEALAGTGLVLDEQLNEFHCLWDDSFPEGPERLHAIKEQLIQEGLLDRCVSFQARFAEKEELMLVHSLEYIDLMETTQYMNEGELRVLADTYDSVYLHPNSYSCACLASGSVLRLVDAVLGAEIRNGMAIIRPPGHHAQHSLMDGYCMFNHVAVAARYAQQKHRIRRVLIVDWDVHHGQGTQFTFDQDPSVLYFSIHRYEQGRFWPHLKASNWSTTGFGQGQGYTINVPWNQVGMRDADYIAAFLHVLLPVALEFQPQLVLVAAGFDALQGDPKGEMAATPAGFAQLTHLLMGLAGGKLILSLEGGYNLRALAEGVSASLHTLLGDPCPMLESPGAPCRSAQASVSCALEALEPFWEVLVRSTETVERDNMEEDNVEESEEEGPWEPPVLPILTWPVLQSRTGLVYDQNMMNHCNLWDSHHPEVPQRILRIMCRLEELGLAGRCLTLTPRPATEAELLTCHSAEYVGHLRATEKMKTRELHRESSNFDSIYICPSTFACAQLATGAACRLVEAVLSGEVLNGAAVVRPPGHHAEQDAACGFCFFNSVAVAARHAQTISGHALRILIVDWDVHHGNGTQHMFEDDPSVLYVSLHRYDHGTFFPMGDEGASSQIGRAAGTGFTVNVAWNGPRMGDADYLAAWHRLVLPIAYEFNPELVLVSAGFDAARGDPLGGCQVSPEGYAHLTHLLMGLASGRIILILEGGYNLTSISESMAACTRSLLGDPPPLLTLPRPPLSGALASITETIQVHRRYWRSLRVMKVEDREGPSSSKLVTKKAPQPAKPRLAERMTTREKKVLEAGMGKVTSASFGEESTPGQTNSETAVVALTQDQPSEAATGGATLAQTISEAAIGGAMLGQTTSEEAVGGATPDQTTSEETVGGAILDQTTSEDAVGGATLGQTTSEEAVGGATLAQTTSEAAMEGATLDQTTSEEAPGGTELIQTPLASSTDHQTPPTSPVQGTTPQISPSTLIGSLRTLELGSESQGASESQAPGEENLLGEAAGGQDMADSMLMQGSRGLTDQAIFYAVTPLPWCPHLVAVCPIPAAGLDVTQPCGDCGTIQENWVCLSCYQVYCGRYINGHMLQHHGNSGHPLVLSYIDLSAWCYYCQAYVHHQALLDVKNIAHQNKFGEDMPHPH

[4] = biological target: DNA topoisomerase 2-alpha (Homo sapiens) (UniProt P11388); experiment: Inhibition of Topoisomerase 2 assessed as kinetoplast DNA decatenation at 50 uM after 10 mins by electrophoretic analysis
Sequence of DNA topoisomerase 2-alpha (Homo sapiens) (P11388 whole entry): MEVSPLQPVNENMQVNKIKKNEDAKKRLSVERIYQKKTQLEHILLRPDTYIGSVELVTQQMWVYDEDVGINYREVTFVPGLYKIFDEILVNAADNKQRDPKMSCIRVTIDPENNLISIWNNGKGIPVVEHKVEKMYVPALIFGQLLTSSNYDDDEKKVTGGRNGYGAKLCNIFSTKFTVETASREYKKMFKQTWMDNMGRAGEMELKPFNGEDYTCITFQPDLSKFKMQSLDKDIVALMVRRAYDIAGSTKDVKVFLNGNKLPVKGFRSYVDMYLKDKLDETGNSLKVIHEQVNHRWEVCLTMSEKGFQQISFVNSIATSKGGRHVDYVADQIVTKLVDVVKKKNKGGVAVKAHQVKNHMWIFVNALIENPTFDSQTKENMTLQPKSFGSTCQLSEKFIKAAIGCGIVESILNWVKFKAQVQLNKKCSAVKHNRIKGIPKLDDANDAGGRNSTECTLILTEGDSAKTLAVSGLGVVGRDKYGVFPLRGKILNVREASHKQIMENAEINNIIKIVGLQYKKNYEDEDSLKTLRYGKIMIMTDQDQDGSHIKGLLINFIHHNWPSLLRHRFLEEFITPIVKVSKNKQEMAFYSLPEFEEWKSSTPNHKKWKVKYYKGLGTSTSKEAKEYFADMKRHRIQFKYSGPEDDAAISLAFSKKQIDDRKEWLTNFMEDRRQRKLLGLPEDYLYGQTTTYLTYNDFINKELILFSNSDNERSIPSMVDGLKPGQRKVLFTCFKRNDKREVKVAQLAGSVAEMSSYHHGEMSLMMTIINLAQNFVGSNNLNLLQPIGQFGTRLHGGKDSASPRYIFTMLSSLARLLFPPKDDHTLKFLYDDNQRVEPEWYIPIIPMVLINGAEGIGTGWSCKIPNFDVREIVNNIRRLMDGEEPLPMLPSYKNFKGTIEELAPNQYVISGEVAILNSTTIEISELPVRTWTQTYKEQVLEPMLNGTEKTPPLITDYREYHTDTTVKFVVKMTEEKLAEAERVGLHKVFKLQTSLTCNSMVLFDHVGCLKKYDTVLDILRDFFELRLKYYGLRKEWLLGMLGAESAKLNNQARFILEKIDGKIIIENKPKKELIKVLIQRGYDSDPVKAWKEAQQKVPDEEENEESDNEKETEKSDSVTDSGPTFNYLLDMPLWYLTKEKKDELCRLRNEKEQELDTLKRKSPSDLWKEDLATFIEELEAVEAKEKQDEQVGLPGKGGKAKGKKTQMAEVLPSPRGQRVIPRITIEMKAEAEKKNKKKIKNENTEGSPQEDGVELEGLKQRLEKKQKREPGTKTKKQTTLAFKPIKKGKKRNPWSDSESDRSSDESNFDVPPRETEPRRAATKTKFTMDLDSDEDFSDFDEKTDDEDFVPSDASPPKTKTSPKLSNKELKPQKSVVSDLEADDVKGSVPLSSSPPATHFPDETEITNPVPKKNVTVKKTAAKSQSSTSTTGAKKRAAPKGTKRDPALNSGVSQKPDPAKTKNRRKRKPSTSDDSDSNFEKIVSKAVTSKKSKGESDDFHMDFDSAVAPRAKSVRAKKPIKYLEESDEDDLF

[5] = test system: DU-145; experiment: Antiproliferative activity against human DU145 cells after 72 hrs by MTS assay; format: functional, cell-based; conditions: DU-145, 72 h
Procedure, shortened: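 DU-145 cells passaged 24 h before dosing and exposed 72 h; compounds from 10 mM DMSO stocks; controls given media with 0.1% DMSO; 37°C, 5% CO2. Viability read by MTS assay, with Trypan Blue staining also used. IC50 from the average of two experiments, each run in triplicate.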

[6] = test system: SK-MES-1; experiment: Antiproliferative activity against human SKMES1 cells after 72 hrs by MTS assay; format: functional, cell-based; conditions: SK-MES-1, 72 h
[7] = test system: MCF7; experiment: Antiproliferative activity against human MCF7 cells after 72 hrs by MTS assay; format: functional, cell-based; conditions: MCF7, 72 h
[8] = biological target: T2, Histone deacetylase (Homo sapiens) (UniProt Q13547+O15379+Q9UBN7+Q92769+Q9UQL6+Q8WUI4+Q9BY41+Q96DB2+P56524+Q9UKV0+Q969S8); experiment: Inhibition of HDAC in human DU145 cells assessed as upregulation of p21waf1 protein expression at 0.1 uM after 24 hrs by Western blot analysis; format: cell-based; conditions: DU-145
Procedure, shortened: (§1)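 DU-145 cells passaged 24 h before dosing, then exposed 24 h to compound in growth medium (final DMSO 0.1%); controls received 0.1% DMSO. Lysed in RIPA with protease inhibitors at 4°C, cleared at 14,000 × g. Protein quantified against BSA, boiled, transferred to nitrocellulose. Probed for acetyl-H3, acetyl-H4 and p21waf1 with actin loading control; read by near-infrared scanning at 700/800 nm.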

[9] = biological target: T2, Histone deacetylase (Homo sapiens); experiment: Inhibition of HDAC in human DU145 cells assessed as histone H4 acetylation after 24 hrs by Western blot analysis; format: cell-based; conditions: DU-145; procedure, shortened: as §1
[10] = biological target: T2, Histone deacetylase (Homo sapiens); experiment: Inhibition of HDAC in human DU145 cells assessed as histone H3 hyperacetylation at 0.1 to 0.5 uM after 24 hrs by Western blot analysis; format: cell-based; conditions: DU-145; procedure, shortened: as §1
[11] = biological target: T3, Protein deacetylase HDAC6 (Homo sapiens) (UniProt Q9UBN7); experiment: Inhibition of HDAC6-mediated tubulin acetylation in human DU145 cells at 90 nM after 4 hrs by Western blot analysis; format: cell-based; conditions: DU-145
T3 sequence (whole entry): T1 sequence (Q9UBN7 whole entry)
Procedure, shortened: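 DU-145 cells passaged 24 h before dosing, then treated 4 h, with no more than 0.1% DMSO including controls. Lysis in RIPA buffer with protease inhibitors, protein quantified against a BSA standard, SDS-PAGE and transfer. Blots probed with rabbit anti-tubulin and mouse anti-acetyl tubulin, read by near-infrared imaging at 700/800 nm.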

[12] = biological target: T3, Protein deacetylase HDAC6 (Homo sapiens); experiment: Inhibition of HDAC6-mediated tubulin acetylation in human DU145 cells at 500 nM after 4 hrs by Western blot analysis; format: cell-based; conditions: DU-145
Procedure, shortened: (§2)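 Lysed in RIPA with protease inhibitors, cleared 14,000 RPM at 4°C. Immunoblotted, probing acetylated versus total tubulin; p21 also checked. Near-infrared detection at 700/800 nm.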

[13] = biological target: T2, Histone deacetylase (Homo sapiens); experiment: Inhibition of HDAC in human DU145 cells assessed as upregulation of p21 expression at IC50 concentration after 4 hrs by Western blot analysis relative to control; format: cell-based; conditions: DU-145; procedure, shortened: as §2
[14] = biological target: T2, Histone deacetylase (Homo sapiens); experiment: Inhibition of HDAC in human DU145 cells assessed as upregulation of p21 expression at 5 times IC50 concentration after 4 hrs by Western blot analysis relative to control; format: cell-based; conditions: DU-145; procedure, shortened: as §2
[15] = biological target: DNA topoisomerase 2-alpha (Homo sapiens) (UniProt P11388); experiment: Inhibition of topoisomerase 2 in human DU145 cells assessed as stabilization of enzyme-DNA cleavage complex at 90 nM after 30 mins by immunoblot analysis; format: cell-based; conditions: DU-145
[16] = biological target: DNA topoisomerase 2-alpha (Homo sapiens) (UniProt P11388); experiment: Inhibition of topoisomerase 2 in human DU145 cells assessed as stabilization of enzyme-DNA cleavage complex at 90 nM after 72 hrs by immunoblot analysis; format: cell-based; conditions: DU-145
[17] = Drug uptake in human DU145 cell nucleus at 1 uM after 4 hrs by confocal microscopic analysis; format: ADME, cell-based; conditions: du-145, 4 h
Procedure, shortened: (§3)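 Cells plated on glass coverslips 24 h beforehand, then incubated in fresh medium with compound at 1 μM for 4 h. Washed with PBS, coverslips mounted and imaged by confocal microscopy at 488 nm excitation. DU-145 (prostate carcinoma) shown in main text; A549 lung tumour cells treated likewise.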

[18] = Drug uptake in human DU145 cell perinuclear region at 1 uM after 4 hrs by confocal microscopic analysis; format: ADME, cell-based; conditions: du-145, 4 h
Procedure, shortened: (§4)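 Cells plated on glass coverslips 24 h ahead, then given fresh media with compound at 1 μM for 4 h. After a PBS wash, coverslips were mounted and intracellular distribution imaged by confocal microscopy, excitation 488 nm. Done in DU-145 cells, with A549 lung tumor cells also examined.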

[19] = Drug uptake in human A549 cell nucleus at 1 uM after 4 hrs by confocal microscopic analysis; format: ADME, cell-based; conditions: a549, 4 h; procedure, shortened: as §3
[20] = Drug uptake in human A549 cell perinuclear region at 1 uM after 4 hrs by confocal microscopic analysis; format: ADME, cell-based; conditions: a549, 4 h; procedure, shortened: as §4
[21] = biological target: T4, Histone deacetylase 8 (Homo sapiens, UniProt Q9BY41); experiment: Inhibition of HDAC8 in human HeLa cell nuclear extract using Fluor de Lys as substrate after 15 mins by fluorometric analysis
T4 sequence (Q9BY41 whole entry): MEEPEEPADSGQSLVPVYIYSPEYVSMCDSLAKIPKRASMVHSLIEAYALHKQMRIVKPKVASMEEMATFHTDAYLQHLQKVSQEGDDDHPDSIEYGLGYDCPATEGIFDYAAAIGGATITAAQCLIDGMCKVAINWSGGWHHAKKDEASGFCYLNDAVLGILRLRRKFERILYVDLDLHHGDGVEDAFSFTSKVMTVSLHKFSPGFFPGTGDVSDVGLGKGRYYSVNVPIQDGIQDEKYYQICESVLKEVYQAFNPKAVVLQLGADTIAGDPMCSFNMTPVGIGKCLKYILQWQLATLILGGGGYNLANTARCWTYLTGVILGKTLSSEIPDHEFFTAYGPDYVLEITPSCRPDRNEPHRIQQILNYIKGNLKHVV

[22] = biological target: DNA topoisomerase 2-alpha (Homo sapiens) (UniProt P11388); experiment: Inhibition of topoisomerase 2 in human DU145 cells assessed as stabilization of enzyme-DNA cleavage complex at […] after 30 mins by immunoblot analysis; format: cell-based; conditions: DU-145
[23] = biological target: DNA topoisomerase 2-alpha (Homo sapiens) (UniProt P11388); experiment: Inhibition of topoisomerase 2 in human DU145 cells assessed as stabilization of enzyme-DNA cleavage complex at […] after 72 hrs by immunoblot analysis; format: cell-based; conditions: DU-145
[24] = Drug uptake in human DU145 cell vesicle like body at 1 uM after 4 hrs by confocal microscopic analysis; format: ADME, cell-based; conditions: du-145, 4 h; procedure, shortened: as §3
[25] = Drug uptake in human A549 cell vesicle like body at 1 uM after 4 hrs by confocal microscopic analysis; format: ADME, cell-based; conditions: a549, 4 h; procedure, shortened: as §3
[26] = biological target: T3, Protein deacetylase HDAC6 (Homo sapiens); conditions: DU-145, 10 uM

SMILES | IC50 [1] [nM] | IC50 [2] [nM] | IC50 [3] [nM] | inhibition [4] | IC50 [5] [nM] | IC50 [6] [nM] | IC50 [7] [nM] | Activity [13] | Activity [14] | IC50 [21] [nM] | other results
COc1cccc2c1C(=O)c1c(O)c3c(c(O)c1C2=O)C[C@@](O)(C(C)=O)C[C@@H]3O[C@H]1C[C@H](NCc2ccc(-c3cn(CCCCC(=O)NO)nn3)cc2)[C@H](O)[C@H](C)O1 | 89.9 | 4600 | 555 | Active | 5390 | 15300 | 24500 |  |  |  | 
COc1cccc2c1C(=O)c1c(O)c3c(c(O)c1C2=O)C[C@@](O)(C(C)=O)C[C@@H]3O[C@H]1C[C@H](N)[C@H](O)[C@H](C)O1 [DAUNORUBICIN] |  |  |  | Active | 90 | 170 | 950 | inactive | inactive |  | inhibition [8]: inactive; inhibition [9]: Dose-dependent effect; inhibition [10]: Active; inhibition [11]: inactive; inhibition [12]: Active; inhibition [15]: Active; inhibition [16]: Active; Drug uptake [17]: Active; Drug uptake [18]: Active; Drug uptake [19]: Active; Drug uptake [20]: Active
O=C(CCCCCCC(=O)Nc1ccccc1)NO [VORINOSTAT] |  |  |  |  | 2120 |  |  |  |  |  | 
COc1cccc2c1C(=O)c1c(O)c3c(c(O)c1C2=O)C[C@@](O)(C(C)=O)C[C@@H]3O[C@H]1C[C@H](NCc2ccc(-c3cn(CCCCCCCC(=O)NO)nn3)cc2)[C@H](O)[C@H](C)O1 | 4.2 | 11 | 19 | Active | 2060 | 2610 | 14800 |  |  | 379 | 
COc1cccc2c1C(=O)c1c(O)c3c(c(O)c1C2=O)C[C@@](O)(C(C)=O)C[C@@H]3O[C@H]1C[C@H](NCc2ccc(-c3cn(CCCCCCC(=O)NO)nn3)cc2)[C@H](O)[C@H](C)O1 | 0.9 | 8 | 20 | Active | 2920 | 3310 | 10600 |  |  | 710 | 
COc1cccc2c1C(=O)c1c(O)c3c(c(O)c1C2=O)C[C@@](O)(C(C)=O)C[C@@H]3O[C@H]1C[C@H](NCc2ccc(-c3cn(CCCCCC(=O)NO)nn3)cc2)[C@H](O)[C@H](C)O1 |  |  | 30 | Active | 1610 | 4680 | 13400 | inactive | inactive | 4130 | inhibition [22]: Active; inhibition [23]: inactive; Drug uptake [24]: Active; Drug uptake [25]: Active; inhibition [26]: Active

— ChEMBL document CHEMBL2021781, “Dual targeting of histone deacetylase and topoisomerase II with novel bifunctional inhibitors” (J Med Chem, 2012)
